The values below come from ChEMBL document CHEMBL1811822, “P2-P1' macrocyclization of P2 phenylglycine based HCV NS3 protease inhibitors using ring-closing metathesis” (Bioorg Med Chem, 2011).

As a reminder, the EC50 is the concentration needed to bring the measured effect to its halfway point. As usually defined, the Ki is a dissociation constant, usually derived from enzyme kinetics or from competition with a known ligand.

Each structure is given as a SMILES string.

The first test relates to Hepatitis C virus. The experiment in a line: Antiviral activity against HCV. Type of test: functional, organism-based, Hepacivirus hominis.
Details: not given
Molecule `COc1ccc2c(O[C@@H]3C[C@H]4C(=O)N[C@]5(C(=O)O)C[C@H]5/C=C\CCCCC[C@H](NC(=O)OC5CCCC5)C(=O)N4C3)cc(-c3csc(NC(C)C)n3)nc2c1` [CILUPREVIR] had an EC50 of 0.35 µM. The same measure, in the same setting: the value for `CC(C)(C)OC(=O)N[C@H]1CCCCC/C=C\[C@@H]2C[C@@]2(C(=O)NS(=O)(=O)C2CC2)NC(=O)[C@@H]2C[C@@H](OC(=O)N3Cc4cccc(F)c4C3)CN2C1=O` [DANOPREVIR] was 0.0006 µM.

Target in a further test: not listed separately
The experiment in a line: Inhibition of protease activity of full-length HCV genotype 1a NS3 protease by FRET assay.
Details: not given
On to `CCC[C@@H]1NC(=O)[C@H](NC(=O)[C@@H](NC(=O)OC(C)(C)C)C(C)(C)C)c2ccc(Oc3cc(-c4ccccc4)nc4cc(OC)ccc34)c(c2)/C=C\CC2(CC2)S(=O)(=O)NC1=O`, for which the Ki worked out at 0.87 µM. Same read-out and setting: for `CCC[C@@H]1NC(=O)[C@@H](NC(=O)[C@@H](NC(=O)OC(C)(C)C)C(C)(C)C)c2ccc(Oc3cc(-c4ccccc4)nc4cc(OC)ccc34)c(c2)/C=C\Cc2ccccc2S(=O)(=O)NC1=O` the value was 0.19 µM. The molecule `CCC[C@@H]1NC(=O)[C@@H](NC(=O)[C@@H](NC(=O)OC(C)(C)C)C(C)(C)C)c2ccc(Oc3cc(-c4ccccc4)nc4cc(OC)ccc34)c(c2)/C=C\c2ccccc2S(=O)(=O)NC1=O` gave a Ki of 0.17 µM. Still for that read-out and setting: the value for `CCC[C@@H]1NC(=O)[C@@H](NC(=O)[C@@H](NC(=O)OC(C)(C)C)C(C)(C)C)c2ccc(Oc3cc(-c4ccccc4)nc4cc(OC)ccc34)c(c2)/C=C/c2ccccc2S(=O)(=O)NC1=O` was 0.15 µM. The same measure, in the same setting: the value for `CCC[C@@H]1NC(=O)[C@@H](NC(=O)[C@@H](NC(=O)OC(C)(C)C)C(C)(C)C)c2ccc(Oc3cc(-c4ccccc4)nc4cc(OC)ccc34)c(c2)CCCc2ccccc2S(=O)(=O)NC1=O` was 0.25 µM; that for `CCC[C@@H]1NC(=O)[C@@H](NC(=O)[C@@H](NC(=O)OC(C)(C)C)C(C)(C)C)c2ccc(Oc3cc(-c4ccccc4)nc4cc(OC)ccc34)c(c2)/C=C\CC2(CC2)S(=O)(=O)NC1=O` was 0.11 µM; that for `CCC[C@@H]1NC(=O)[C@@H](NC(=O)[C@@H](NC(=O)OC(C)(C)C)C(C)(C)C)c2ccc(Oc3cc(-c4ccccc4)nc4cc(OC)ccc34)c(c2)/C=C\CCCS(=O)(=O)NC1=O` was 0.39 µM. The same measure, in the same setting: for `CCC[C@@H]1NC(=O)[C@@H](NC(=O)[C@@H](NC(=O)OC(C)(C)C)C(C)(C)C)c2ccc(Oc3cc(-c4ccccc4)nc4cc(OC)ccc34)c(c2)/C=C/CCCS(=O)(=O)NC1=O` the value was 0.24 µM. `CCC[C@@H]1NC(=O)[C@H](NC(=O)[C@@H](NC(=O)OC(C)(C)C)C(C)(C)C)c2ccc(Oc3cc(-c4ccccc4)nc4cc(OC)ccc34)c(c2)/C=C\CCCS(=O)(=O)NC1=O`: the inhibition constant Ki is 0.76 µM. Same read-out and setting: the value for `CCC[C@@H]1NC(=O)[C@@H](NC(=O)[C@@H](NC(=O)OC(C)(C)C)C(C)(C)C)c2ccc(Oc3cc(-c4ccccc4)nc4cc(OC)ccc34)c(c2)/C=C\CCS(=O)(=O)NC1=O` was 0.137 µM; that for `CCC[C@@H]1NC(=O)[C@@H](NC(=O)[C@@H](NC(=O)OC(C)(C)C)C(C)(C)C)c2ccc(Oc3cc(-c4ccccc4)nc4cc(OC)ccc34)c(c2)/C=C/CCCCS(=O)(=O)NC1=O` was 0.94 µM. Still for that read-out and setting: the value for `CCC[C@@H]1NC(=O)[C@H](NC(=O)[C@@H](NC(=O)OC(C)(C)C)C(C)(C)C)c2ccc(Oc3cc(-c4ccccc4)nc4cc(OC)ccc34)c(c2)/C=C/CCCCS(=O)(=O)NC1=O` was 0.71 µM; that for `CCC[C@@H]1NC(=O)[C@@H](NC(=O)[C@@H](NC(=O)OC(C)(C)C)C(C)(C)C)c2ccc(Oc3cc(-c4ccccc4)nc4cc(OC)ccc34)c(c2)/C=C\CCCCS(=O)(=O)NC1=O` was 0.32 µM; that for `CCC[C@@H]1NC(=O)[C@@H](NC(=O)[C@@H](NC(=O)OC(C)(C)C)C(C)(C)C)c2ccc(Oc3cc(-c4ccccc4)nc4cc(OC)ccc34)c(c2)CCCCCCS(=O)(=O)NC1=O` was 0.57 µM.

In turn, `CCC[C@@H]1NC(=O)[C@@H](NC(=O)[C@@H](NC(=O)OC(C)(C)C)C(C)(C)C)c2ccc(Oc3cc(-c4ccccc4)nc4cc(OC)ccc34)c(c2)C/C=C/CS(=O)(=O)NC1=O` gave a Ki of 0.222 µM.

`CCC[C@@H]1NC(=O)[C@@H](NC(=O)[C@@H](NC(=O)OC(C)(C)C)C(C)(C)C)c2ccc(Oc3cc(-c4ccccc4)nc4cc(OC)ccc34)c(c2)C/C=C/CCS(=O)(=O)NC1=O` (mixture of isomers) registered an inhibition constant Ki of 0.47 µM.

Target in the next test: not listed separately
The experiment in a line: Inhibition of HCV NS3 protease. Further details: species or system Hepacivirus hominis.
Details: not given
A digest of the protocol:
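Full-length NS3 protein (protease–helicase/NTPase domains) from HCV genotype 1a, wild-type, with a 16-residue NS4A activating-region peptide. Protease activity was read by FRET. Enzyme at 1 nM was incubated 10 min at 30 °C in 50 mM HEPES, pH 7.5. Ki values were derived and reported with standard deviation.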
`C=CCCCS(=O)(=O)NC(=O)[C@H](CCC)NC(=O)[C@@H](NC(=O)[C@@H](NC(=O)OC(C)(C)C)C(C)(C)C)c1ccc(Oc2cc(-c3ccccc3)nc3cc(OC)ccc23)c(C=C)c1` came in with a Ki of 0.063 µM. Turning to `C=CCCCS(=O)(=O)NC(=O)[C@H](CCC)NC(=O)[C@H](NC(=O)[C@@H](NC(=O)OC(C)(C)C)C(C)(C)C)c1ccc(Oc2cc(-c3ccccc3)nc3cc(OC)ccc23)c(C=C)c1`, the Ki was determined as 0.048 µM. Still for that read-out and setting: the value for `COc1ccc2c(O[C@@H]3C[C@H]4C(=O)N[C@]5(C(=O)O)C[C@H]5/C=C\CCCCC[C@H](NC(=O)OC5CCCC5)C(=O)N4C3)cc(-c3csc(NC(C)C)n3)nc2c1` [CILUPREVIR] was 0.04 µM.

A further test relates to Hepatitis C virus. The experiment in a line: Antiviral activity against HCV 1b infected in human HuH7 cells assessed as inhibition of viral replication by luciferase assay. The conditions noted are these: genotype 1b, Huh-7. Type of test: functional, organism-based, Hepacivirus hominis.
As for `CCC[C@@H]1NC(=O)[C@@H](NC(=O)[C@@H](NC(=O)OC(C)(C)C)C(C)(C)C)c2ccc(Oc3cc(-c4ccccc4)nc4cc(OC)ccc34)c(c2)/C=C/CCCS(=O)(=O)NC1=O`, the half-maximal effective concentration (EC50) turned out to be 6 µM.
